Assays:
Assay type in all cases: functional
MDA-MB-468 = experiment: Cytotoxicity against human MDA-MB-468 cells assessed as growth inhibition after 48 hrs by SRB assay
In short: (§1)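 NCI 60-cell-line screen, five-dose stage: each cell line exposed for 48 h to five concentrations spanning five log steps; cellular protein measured by sulforhodamine B colorimetry. A time-zero cell control and plates without drug are used to derive GI50, TGI and LC50 from log-concentration dose-response curves.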

BT-549 = experiment: Cytotoxicity against human BT549 cells assessed as growth inhibition after 48 hrs by SRB assay
In short: (§2)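 NCI 60-cell-line five-dose screen at […]. Drug exposure was 48 h, followed by sulforhodamine B protein staining. GI50, TGI and LC50 were calculated against a time-zero control and untreated plates, with dose–response curves plotted from log10 concentration.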

[1] = (§3) Cytotoxicity against human Hs578T cells assessed as growth inhibition after 48 hrs by SRB assay; details: Hs-578T; in short: as §2
Hs-578T = experiment: as §3; in short: as §2
PC-3 = experiment: Cytotoxicity against human PC3 cells assessed as growth inhibition after 48 hrs by SRB assay; in short: as §1
[2] = (§4) Cytotoxicity against human UO31 cells assessed as growth inhibition after 48 hrs by SRB assay; details: UO-31, 48 h
In short: (§5)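 NCI 60-cell-line screen, two stages. Five-dose testing at […]. Cellular protein measured by sulforhodamine B colorimetry after 48 h drug exposure. A time-zero control and drug-free plates are used to derive GI50, TGI and LC50 from dose-response curves plotted as log10 concentration per cell line.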

UO-31 = experiment: as §4; in short: as §5
ACHN = experiment: Cytotoxicity against human ACHN cells assessed as growth inhibition after 48 hrs by SRB assay; in short: as §2
A498 = experiment: Cytotoxicity against human A498 cells assessed as growth inhibition after 48 hrs by SRB assay; in short: as §2
786-0 = experiment: Cytotoxicity against human 786-0 cells assessed as growth inhibition after 48 hrs by SRB assay; in short: as §2
OVCAR-3 = experiment: Cytotoxicity against human OVCAR3 cells assessed as growth inhibition after 48 hrs by SRB assay; in short: as §1
[3] = (§6) Cytotoxicity against human OVCAR4 cells assessed as growth inhibition after 48 hrs by SRB assay; details: OVCAR-4, 48 h; in short: as §1
OVCAR-4 = experiment: as §6; in short: as §1
UACC-62 = experiment: Cytotoxicity against human UACC62 cells assessed as growth inhibition after 48 hrs by SRB assay; in short: as §5
IGROV-1 = experiment: Cytotoxicity against human IGROV1 cells assessed as growth inhibition after 48 hrs by SRB assay; in short: as §2
[4] = (§7) Cytotoxicity against human UACC257 cells assessed as growth inhibition after 48 hrs by SRB assay; details: UACC-257, 48 h; in short: as §5
UACC-257 = experiment: as §7; in short: as §5
SK-MEL-5 = experiment: Cytotoxicity against human SK-MEL-5 cells assessed as growth inhibition after 48 hrs by SRB assay; in short: as §1
LOX IMVI = experiment: Cytotoxicity against human LOXIMVI cells assessed as growth inhibition after 48 hrs by SRB assay; in short: as §2
SNB-19 = experiment: Cytotoxicity against human SNB19 cells assessed as growth inhibition after 48 hrs by SRB assay; in short: as §5
SF-539 = experiment: Cytotoxicity against human SF539 cells assessed as growth inhibition after 48 hrs by SRB assay; in short: as §1
SF-268 = experiment: Cytotoxicity against human SF268 cells assessed as growth inhibition after 48 hrs by SRB assay; in short: as §1
HCT-15 = experiment: Cytotoxicity against human HCT15 cells assessed as growth inhibition after 48 hrs by SRB assay; in short: as §2
HCT-116 = experiment: Cytotoxicity against human HCT116 cells assessed as growth inhibition after 48 hrs by SRB assay; in short: as §2
HCC 2998 = experiment: Cytotoxicity against human HCC2998 cells assessed as growth inhibition after 48 hrs by SRB assay; in short: as §2
COLO 205 = experiment: Cytotoxicity against human COLO205 cells assessed as growth inhibition after 48 hrs by SRB assay; in short: as §2
NCI-H322M = experiment: Cytotoxicity against human NCI-H322M cells assessed as growth inhibition after 48 hrs by SRB assay; in short: as §1
NCI-H23 = experiment: Cytotoxicity against human NCI-H23 cells assessed as growth inhibition after 48 hrs by SRB assay; in short: as §1
[5] = (§8) Cytotoxicity against human EKVX cells assessed as growth inhibition after 48 hrs by SRB assay; in short: as §2
EKVX = experiment: as §8; in short: as §2
SR = experiment: Cytotoxicity against human SR cells assessed as growth inhibition after 48 hrs by SRB assay; in short: as §5
[6] = Cytotoxicity against human Hs578T cells assessed as cell growth at 10 uM after 48 hrs by SRB assay; details: Hs-578T, read-out: Activity
[7] = read-out: LC50 (the source's name)

For `CCSc1nc2ccc3c(c2[nH]1)C(=O)c1ccccc1C3=O`, the “growth inhibition (GI)” value (MDA-MB-468) was “Dose-dependent effect”, the GI50 (MDA-MB-468; MDA-MB-468, 48 h) was 2010 nM and the LC50 (MDA-MB-468; MDA-MB-468, 48 h) was over 100 µM. The TGI (MDA-MB-468; MDA-MB-468, 48 h) was 59.6 µM, the “growth inhibition (GI)” value (BT-549) was “Dose-dependent effect” and the GI50 (BT-549; BT-549, 48 h) was 9.34 µM. The LC50 (concentration killing 50% of cells) (BT-549; BT-549, 48 h) was over 100 µM, the TGI (BT-549; BT-549, 48 h) was over 100 µM and the GI50 [1] was 5.12 µM. For the same compound, the TGI [1] was over 100 µM, the CC50 [1, 7] was over 100 µM and the “growth inhibition (GI)” value (Hs-578T) was “Dose-dependent effect”. For the same compound, the “growth inhibition (GI)” value (PC-3) was “Dose-dependent effect”, the GI50 (PC-3; PC-3, 48 h) was 65 µM and the LC50 (PC-3; PC-3, 48 h) was over 100 µM. For the same compound, the TGI (PC-3; PC-3, 48 h) was over 100 µM, the GI50 [2] was 3.31 µM and the LC50 [2] was over 100 µM. For the same compound, the TGI [2] was over 100 µM, the “growth inhibition (GI)” value (UO-31) was “Dose-dependent effect” and the GI50 (ACHN) was 5.09 µM. The TGI (ACHN) was over 100 µM, the “growth inhibition (GI)” value (ACHN) was “Dose-dependent effect” and the CC50 (ACHN; [7]) was over 100 µM. For the same compound, the “growth inhibition (GI)” value (A498) was “Dose-dependent effect”, the GI50 (A498; A498, 48 h) was 4.7 µM and the TGI (A498; A498, 48 h) was over 100 µM. For the same compound, the CC50 (A498; A498, 48 h, read-out: LC50 (the source's name)) was over 100 µM, the “growth inhibition (GI)” value (786-0) was “Dose-dependent effect” and the GI50 (786-0; 786-0, 48 h) was 46.7 µM. For the same compound, the LC50 (concentration causing 50% net cell kill) (786-0; 786-0, 48 h) was over 100 µM, the TGI (786-0; 786-0, 48 h) was over 100 µM and the “growth inhibition (GI)” value (OVCAR-3) was “Dose-dependent effect”. It also gave a GI50 (OVCAR-3; OVCAR-3, 48 h) of 10.2 µM, an LC50 (50% lethal concentration) (OVCAR-3; OVCAR-3, 48 h) of over 100 µM and a TGI (OVCAR-3; OVCAR-3, 48 h) of over 100 µM. For the same compound, the GI50 [3] was 3.17 µM, the LC50 (concentration killing 50% of cells) [3] was over 100 µM and the TGI [3] was over 100 µM. For the same compound, the “growth inhibition (GI)” value (OVCAR-4) was “Dose-dependent effect”, the “growth inhibition (GI)” value (UACC-62) was “Dose-dependent effect” and the GI50 (UACC-62; UACC-62, 48 h) was 7.73 µM. For the same compound, the LC50 (UACC-62; UACC-62, 48 h) was over 100 µM, the TGI (UACC-62; UACC-62, 48 h) was over 100 µM and the “growth inhibition (GI)” value (IGROV-1) was “Dose-dependent effect”. It also gave a GI50 (IGROV-1; IGROV-1, 48 h) of 2380 nM, an LC50 (IGROV-1; IGROV-1, 48 h) of over 100 µM and a TGI (IGROV-1; IGROV-1, 48 h) of over 100 µM. It also gave a GI50 [4] of over 100 µM, an LC50 [4] of over 100 µM and a TGI [4] of over 100 µM. For the same compound, the “growth inhibition (GI)” value (UACC-257) was “Dose-dependent effect”, the “growth inhibition (GI)” value (SK-MEL-5) was “Dose-dependent effect” and the GI50 (SK-MEL-5; SK-MEL-5, 48 h) was 33.6 µM. It also gave an LC50 (concentration killing 50% of cells relative to time zero) (SK-MEL-5; SK-MEL-5, 48 h) of over 100 µM, a TGI (SK-MEL-5; SK-MEL-5, 48 h) of over 100 µM and a GI50 (LOX IMVI) of 6 µM. For the same compound, the LC50 (LOX IMVI) was over 100 µM, the TGI (LOX IMVI) was over 100 µM and the “growth inhibition (GI)” value (LOX IMVI) was “Dose-dependent effect”. For the same compound, the “growth inhibition (GI)” value (SNB-19) was “Dose-dependent effect”, the GI50 (SNB-19; SNB-19, 48 h) was over 100 µM and the LC50 (SNB-19; SNB-19, 48 h) was over 100 µM. For the same compound, the TGI (SNB-19; SNB-19, 48 h) was over 100 µM, the “growth inhibition (GI)” value (SF-539) was “Dose-dependent effect” and the GI50 (SF-539; SF-539, 48 h) was 22.9 µM. For the same compound, the TGI (SF-539; SF-539, 48 h) was over 100 µM, the CC50 (SF-539; SF-539, 48 h, read-out: LC50 (the source's name)) was over 100 µM and the “growth inhibition (GI)” value (SF-268) was “Dose-dependent effect”. It also gave a GI50 (SF-268; SF-268, 48 h) of 18.1 µM, an LC50 (concentration killing 50% of cells relative to time zero) (SF-268; SF-268, 48 h) of over 100 µM and a TGI (SF-268; SF-268, 48 h) of over 100 µM. The “growth inhibition (GI)” value (HCT-15) was “Dose-dependent effect”, the GI50 (HCT-15; HCT-15, 48 h) was 3.52 µM and the LC50 (concentration killing 50% of cells) (HCT-15; HCT-15, 48 h) was over 100 µM. For the same compound, the TGI (HCT-15; HCT-15, 48 h) was over 100 µM, the “growth inhibition (GI)” value (HCT-116) was “Dose-dependent effect” and the GI50 (HCT-116; HCT-116, 48 h) was 5.59 µM. The LC50 (HCT-116; HCT-116, 48 h) was over 100 µM, the TGI (HCT-116; HCT-116, 48 h) was over 100 µM and the “growth inhibition (GI)” value (HCC 2998) was “Dose-dependent effect”. For the same compound, the GI50 (HCC 2998; HCC 2998, 48 h) was 12.6 µM, the TGI (HCC 2998; HCC 2998, 48 h) was over 100 µM and the CC50 (HCC 2998; HCC 2998, 48 h, read-out: LC50 (the source's name)) was over 100 µM. The “growth inhibition (GI)” value (COLO 205) was “Dose-dependent effect”, the GI50 (COLO 205; COLO 205, 48 h) was 17.4 µM and the LC50 (COLO 205; COLO 205, 48 h) was over 100 µM. For the same compound, the TGI (COLO 205; COLO 205, 48 h) was over 100 µM, the GI50 (NCI-H322M) was 3.24 µM and the LC50 (concentration killing 50% of cells relative to time zero) (NCI-H322M) was over 100 µM. For the same compound, the TGI (NCI-H322M) was over 100 µM, the “growth inhibition (GI)” value (NCI-H322M) was “Dose-dependent effect” and the “growth inhibition (GI)” value (NCI-H23) was “Dose-dependent effect”. For the same compound, the GI50 (NCI-H23; NCI-H23, 48 h) was 8.6 µM, the LC50 (NCI-H23; NCI-H23, 48 h) was over 100 µM and the TGI (NCI-H23; NCI-H23, 48 h) was over 100 µM. It also gave a GI50 [5] of 2130 nM, an LC50 [5] of over 100 µM and a TGI [5] of 29 µM. For the same compound, the “growth inhibition (GI)” value (EKVX) was “Dose-dependent effect”, the GI50 (SR) was 2360 nM and the LC50 (50% lethal concentration) (SR) was over 100 µM. For the same compound, the TGI (SR) was over 100 µM, the “growth inhibition (GI)” value (SR) was “Dose-dependent effect” and the growth at 10 µM [6] was 85.4%.
